This note sets out measurements from ChEMBL document CHEMBL1148910, “A coumarin from Mallotus resinosus that mediates DNA cleavage” (J Nat Prod, 2004).

SMILES strings stand for the structures. Activity calls are given as the source filed them. The rule behind the calls is not given here.

Assay [1] has as its system Escherichia coli. The experiment in a line: Induction of strand scission in pBR322 DNA assessed as conversion from supercoiled form to nicked form at 1000 uM after 60 mins by agarose gel electrophoresis in absence of Cu2+. The essentials:
(§1)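 No Cu2+ was added. Supercoiled pBR322 DNA (500 ng) was incubated with test compound (in DMSO, final ≤5%) in 25 µL of 10 mM Tris-HCl, pH 8.0, at 37 °C for 60 min, with DNA alone as the blank. Products were separated on a 1.0% agarose gel with ethidium bromide in TBE at 110-120 V for 2-3 h and photographed under UV. Read-out was % nicked (form II) DNA.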

For assay [2], the system named is Escherichia coli. The experiment in a line: Induction of strand scission in pBR322 DNA assessed as conversion from supercoiled form to nicked form at 500 uM after 60 mins by agarose gel electrophoresis in presence of Cu2+. The essentials: (§2)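 Supercoiled pBR322 plasmid DNA (500 ng) was incubated with 20 µM Cu2+ and test compound (in DMSO, final ≤5%) in 25 µL of 10 mM Tris-HCl, pH 8.0, at 37 °C for 60 min. Controls were DNA alone and DNA + Cu2+. Products were run on a 1.0% agarose gel with 0.7 µg/mL ethidium bromide in TBE, pH 8.3, at 110-120 V for 2-3 h, then imaged under UV. Read-out was % form II (nicked) DNA.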

Assay [3] relates to Escherichia coli. Put plainly: Induction of strand scission in pBR322 DNA assessed as conversion from supercoiled form to nicked form at 250 uM after 60 mins by agarose gel electrophoresis in presence of Cu2+. The essentials: as §2
In assay [4] the test system is Escherichia coli. Put plainly: Induction of strand scission in supercoiled pBR322 DNA by agarose gel electrophoresis in presence of Cu2+. The essentials: as §2
Assay [5] has as its system Escherichia coli. The experiment in a line: Induction of strand scission in supercoiled pBR322 DNA by agarose gel electrophoresis in presence of Fe2+.
For assay [6], the system named is Escherichia coli. Put plainly: Induction of strand scission in pBR322 DNA assessed as conversion from supercoiled form to nicked form at 1000 uM after 60 mins by agarose gel electrophoresis in presence of Cu2+. The essentials:
as §2

The subject of assay [7] is Escherichia coli. Put plainly: Induction of strand scission in supercoiled pBR322 DNA by agarose gel electrophoresis in absence of added metal ion.
The test system of assay [8] is Escherichia coli. The experiment in a line: Induction of strand scission in supercoiled pBR322 DNA by agarose gel electrophoresis in presence of Cu2+ and alkali.
In assay [9] the test system is Escherichia coli. The experiment in a line: Induction of strand scission in pBR322 DNA assessed as conversion from supercoiled form to nicked form at 100 uM after 60 mins by agarose gel electrophoresis in presence of Cu2+. In outline: as §2
Assay [10] relates to Escherichia coli. Put plainly: Induction of strand scission in pBR322 DNA assessed as conversion from supercoiled form to nicked form at 50 uM after 60 mins by agarose gel electrophoresis in presence of Cu2+. In outline:
as §2

In assay [11] the test system is Escherichia coli. The experiment in a line: Induction of strand scission in pBR322 DNA assessed as conversion from supercoiled form to nicked form at 250 uM after 60 mins by agarose gel electrophoresis in absence of Cu2+. The essentials: as §1

Take `COc1cc2oc(=O)ccc2cc1O`: the Activity in the assay with Escherichia coli [1] is 2%; in the assay with Escherichia coli [2], 26%; with Escherichia coli [3], 14%; in the assay on Escherichia coli [4] it was “Dose-dependent effect”; in the assay with Escherichia coli [6], 42%. Also, the result in the assay with Escherichia coli [5] and in the assay on Escherichia coli [7] was inactive.

With `COc1cc2ccc(=O)oc2cc1O`, the Activity in the assay with Escherichia coli [1] was 3%; with Escherichia coli [2] it was 22%; in the assay on Escherichia coli [3], 15%; in the assay with Escherichia coli [4], “Dose-dependent effect”; in the assay on Escherichia coli [6], 36%. Further, the result in the assay on Escherichia coli [5], in the assay with Escherichia coli [8] and in the assay with Escherichia coli [7] was inactive.

Regarding `O=c1ccc2cc(O)c(O)cc2o1`, the Activity in the assay on Escherichia coli [3] is 76%; in the assay with Escherichia coli [9] it was 64%; with Escherichia coli [10], 55%; with Escherichia coli [4], “Dose-dependent effect”; in the assay on Escherichia coli [11] it was 2%. For the same molecule, the result in the assay on Escherichia coli [5] and with Escherichia coli [7] was inactive.
